Laboratory results taken from ChEMBL document CHEMBL1155242, “Radiolabeled 5-iodo-3'-O-(17beta-succinyl-5alpha-androstan-3-one)-2'-deoxyuridine and its 5'-monophosphate for imaging and therapy of androgen receptor-positive cancers: synthesis and biological evaluation” (J Med Chem, 2009).
Active and inactive are the calls of the source. The rule behind the calls is not given here.

Legend:
[1] = Stability in human OVCAR-3 cells expressing androgen receptor assessed as assessed as compound degradation at 0.01 to 5 uCi/mL up to 24 hrs by silica gel instant thin layer chromatography; type: ADME, cell-based; details: read-out: Activity
[2] = Stability in human OVCAR-3 cells expressing androgen receptor assessed as half life at 0.01 to 5 uCi/mL by silica gel instant thin layer chromatography; type: ADME, cell-based
OVCAR-3 [3] = test: Antitumor activity against human OVCAR-3 cells xenografted in athymic NCr mouse administered 12 days after tumor implantation at a escalating dose of 5 uCi, ip of day 1, 20 uCi, ip on day 2, 15 uCi, ip on day 3 measured 5 weeks after implantation; type: functional, organism-based; details: tested as the 125I-labelled form
OVCAR-3 [4] = test: Antitumor activity against human OVCAR-3 cells xenografted in athymic NCr mouse at 14 uCi, ip administered 12 days after tumor implantation as single dose measured 5 weeks after implantation; type: functional, organism-based; details: tested as the 125I-labelled form
Summary of the method: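 Athymic NCr-nu/nu female mice bearing ip OVCAR-3 implants; compound given ip either as one 14 μCi/mouse dose or as three escalating daily doses of 5, 10 and 15 μCi/mouse (total 30 μCi); tumor response assessed at necropsy.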

Albumin [5] = target: Albumin (Oryctolagus cuniculus, UniProt P49065); test: Binding affinity to rabbit serum albumin at 10 to 20 uCi/mL after 60 mins by size-exclusion HPLC analysis; type: ADME; details: isolated protein, 1 h
Summary of the method: (§1)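 Radioiodinated compound incubated 60 min with human, rabbit or mouse serum, or with purified human SHBG. Aliquots analysed on a TSK3000 size-exclusion column: 0.1 M potassium phosphate/0.1 M Na2SO4 (1:1, pH 6.8) for 20 min, then 0–40% CH3CN over 20 min, held 30 min, 0.7 mL/min. Protein-bound versus free radioactivity read from the peaks.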

[6] = Stability in rabbit serum assessed as intact compound remaining at 10 to 20 uCi/mL after 60 mins by reversed phase HPLC analysis; type: ADME, cell-free, Oryctolagus cuniculus; details: read-out: Stability
Summary of the method: (§2)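 After 60 min incubation in human, rabbit or mouse serum, incubation mixtures were extracted. Extracts were run on C18 reverse-phase HPLC with H2O/CH3CN, both with 0.07% TFA: 100% aqueous for 10 min, then 0–95% CH3CN over 30 min, held 20 min. Intact radioactive compound was distinguished from degradation product against nonradioactive reference standards.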

[7] = target: T1, Sex hormone-binding globulin (Homo sapiens, UniProt P04278); test: Binding affinity to human sex hormone binding globulin at 10 to 20 uCi up to 6 hrs by reversed phase HPLC analysis; type: ADME
T1 sequence (P04278 whole entry): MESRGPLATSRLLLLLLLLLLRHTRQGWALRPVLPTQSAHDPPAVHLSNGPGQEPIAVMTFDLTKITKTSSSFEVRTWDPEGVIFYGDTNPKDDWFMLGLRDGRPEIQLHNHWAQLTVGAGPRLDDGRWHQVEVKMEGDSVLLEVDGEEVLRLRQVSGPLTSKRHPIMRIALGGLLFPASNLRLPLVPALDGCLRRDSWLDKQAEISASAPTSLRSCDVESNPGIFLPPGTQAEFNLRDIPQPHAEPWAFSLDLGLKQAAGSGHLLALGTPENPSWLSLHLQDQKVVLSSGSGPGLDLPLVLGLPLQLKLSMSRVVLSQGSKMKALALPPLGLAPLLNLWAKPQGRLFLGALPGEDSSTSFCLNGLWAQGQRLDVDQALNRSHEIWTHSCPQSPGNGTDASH

Albumin [8] = target: T2, Albumin (Mus musculus, UniProt P07724); test: Binding affinity to mouse serum albumin at 10 to 20 uCi/mL after 60 mins by size-exclusion HPLC analysis; type: ADME; details: isolated protein, 1 h; summary of the method: as §1
[9] = Stability in rabbit serum assessed as intact compound remaining at 10 to 20 uCi/mL after 60 mins by size-exclusion HPLC analysis; type: ADME, cell-free, Oryctolagus cuniculus; details: read-out: Stability; summary of the method: as §1
[10] = Stability in human serum assessed as intact compound remaining at 10 to 20 uCi/mL after 60 mins by size-exclusion HPLC analysis; type: ADME, cell-free; details: read-out: Stability; summary of the method: as §1
[11] = Stability in human serum assessed as intact compound remaining at 10 to 20 uCi/mL after 60 mins by reversed phase HPLC analysis; type: ADME, cell-free; details: read-out: Stability; summary of the method: as §2
[12] = Stability in mouse serum assessed as intact compound remaining at 10 to 20 uCi/mL after 60 mins by size-exclusion HPLC analysis; type: ADME, cell-free; details: read-out: Stability; summary of the method: as §1
[13] = Stability in mouse serum assessed as intact compound remaining at 10 to 20 uCi/mL after 60 mins by reversed phase HPLC analysis; type: ADME, cell-free; details: read-out: Stability; summary of the method: as §2
[14] = target: T1, Sex hormone-binding globulin; test: Binding affinity to human sex hormone binding globulin at 10 to 20 uCi up to 6 hrs by size-exclusion HPLC analysis; type: ADME
Albumin [15] = target: Albumin (Homo sapiens, UniProt P02768); test: Binding affinity to human serum albumin at 10 to 20 uCi/mL after 60 mins by size-exclusion HPLC analysis; type: ADME; details: isolated protein, 1 h; summary of the method: as §1
Albumin [16] = target: T2, Albumin; test: Binding affinity to mouse serum albumin at 10 to 20 uCi/mL after 60 mins by reversed phase HPLC analysis; type: ADME; details: isolated protein, 1 h

T2 sequence (P07724 whole entry): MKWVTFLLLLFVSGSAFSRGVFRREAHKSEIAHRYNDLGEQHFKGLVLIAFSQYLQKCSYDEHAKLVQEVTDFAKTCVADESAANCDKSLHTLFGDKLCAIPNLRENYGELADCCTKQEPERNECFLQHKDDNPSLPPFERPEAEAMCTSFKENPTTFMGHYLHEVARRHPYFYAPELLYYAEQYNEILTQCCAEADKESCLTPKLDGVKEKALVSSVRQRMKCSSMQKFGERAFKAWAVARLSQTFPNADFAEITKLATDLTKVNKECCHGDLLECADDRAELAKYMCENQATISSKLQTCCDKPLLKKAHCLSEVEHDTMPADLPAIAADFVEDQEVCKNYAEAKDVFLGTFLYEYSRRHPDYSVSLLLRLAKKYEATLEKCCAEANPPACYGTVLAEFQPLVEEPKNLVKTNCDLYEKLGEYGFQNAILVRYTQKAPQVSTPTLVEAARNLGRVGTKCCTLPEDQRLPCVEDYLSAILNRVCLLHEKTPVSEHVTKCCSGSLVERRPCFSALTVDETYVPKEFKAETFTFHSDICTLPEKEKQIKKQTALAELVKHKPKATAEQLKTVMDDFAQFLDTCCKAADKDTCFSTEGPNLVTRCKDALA
Sequence of Albumin (Oryctolagus cuniculus, UniProt P49065) (P49065 whole entry): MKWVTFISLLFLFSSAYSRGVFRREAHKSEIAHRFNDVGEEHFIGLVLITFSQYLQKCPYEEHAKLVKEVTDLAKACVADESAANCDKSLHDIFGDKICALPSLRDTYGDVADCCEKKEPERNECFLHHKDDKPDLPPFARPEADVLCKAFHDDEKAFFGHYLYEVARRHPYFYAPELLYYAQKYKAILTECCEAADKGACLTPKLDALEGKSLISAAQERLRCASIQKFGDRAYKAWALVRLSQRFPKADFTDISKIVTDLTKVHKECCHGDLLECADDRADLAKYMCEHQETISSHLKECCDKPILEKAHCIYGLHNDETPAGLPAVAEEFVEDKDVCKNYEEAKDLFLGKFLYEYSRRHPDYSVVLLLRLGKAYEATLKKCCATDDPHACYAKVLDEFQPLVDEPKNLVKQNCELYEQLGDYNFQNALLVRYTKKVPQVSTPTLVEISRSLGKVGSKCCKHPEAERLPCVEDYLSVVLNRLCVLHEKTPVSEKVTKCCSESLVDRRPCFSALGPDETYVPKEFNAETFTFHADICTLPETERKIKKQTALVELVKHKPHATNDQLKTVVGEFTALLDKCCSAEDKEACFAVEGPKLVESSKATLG
Sequence of Albumin (Homo sapiens, UniProt P02768) (P02768 whole entry): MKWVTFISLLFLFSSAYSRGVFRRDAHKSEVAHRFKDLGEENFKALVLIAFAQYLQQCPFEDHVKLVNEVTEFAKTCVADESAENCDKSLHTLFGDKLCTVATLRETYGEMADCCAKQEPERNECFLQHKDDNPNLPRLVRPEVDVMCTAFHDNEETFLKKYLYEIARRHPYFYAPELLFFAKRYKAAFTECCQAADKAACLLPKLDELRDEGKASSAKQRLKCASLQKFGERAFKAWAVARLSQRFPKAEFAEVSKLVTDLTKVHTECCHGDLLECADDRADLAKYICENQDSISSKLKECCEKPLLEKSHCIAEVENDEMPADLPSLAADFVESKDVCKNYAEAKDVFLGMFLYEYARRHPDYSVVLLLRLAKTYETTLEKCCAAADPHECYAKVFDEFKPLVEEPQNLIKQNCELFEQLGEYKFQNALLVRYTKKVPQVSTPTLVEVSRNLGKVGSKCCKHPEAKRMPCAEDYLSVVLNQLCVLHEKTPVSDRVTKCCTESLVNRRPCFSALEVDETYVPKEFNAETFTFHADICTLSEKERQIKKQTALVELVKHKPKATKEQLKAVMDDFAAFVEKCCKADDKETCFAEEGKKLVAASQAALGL

## C[C@]12CCC(=O)C[C@@H]1CC[C@@H]1[C@@H]2CC[C@]2(C)[C@@H](OC(=O)CCC(=O)O[C@H]3C[C@H](n4cc([123I])c(=O)[nH]c4=O)O[C@@H]3CO)CC[C@@H]12
[1]
  metabolised at 24 h: > 70%
[2]
  half-life: 13.2 h

## C[C@]12CCC(=O)C[C@@H]1CC[C@@H]1[C@@H]2CC[C@]2(C)[C@@H](OC(=O)CCC(=O)O[C@H]3C[C@H](n4cc(I)c(=O)[nH]c4=O)O[C@@H]3CO)CC[C@@H]12
OVCAR-3 [3]
  Activity: inactive
OVCAR-3 [4]
  Activity: inactive

## CCOC(=O)CCC(=O)O[C@H]1C[C@H](n2cc([125I])c(=O)[nH]c2=O)O[C@@H]1CO
Albumin [5]
  Activity: Not Active
[6]
  remaining at 1 h: < 2%
[7]
  Activity: Not Active
Albumin [8]
  Activity: Not Active
[9]
  remaining at 1 h: < 2%
[10]
  remaining at 1 h: > 90%
[11]
  remaining at 1 h: > 90%
[12]
  remaining at 1 h: < 2%
[13]
  remaining at 1 h: < 2%
[14]
  Activity: Not Active
Albumin [15]
  Activity: Not Active
Albumin [16]
  Activity: Not Active

## O=c1[nH]c(=O)n([C@H]2C[C@H](O)[C@@H](COP(=O)(O)O)O2)cc1[125I]
Albumin [5]
  Activity: Not Active
[6]
  remaining at 1 h: 30%
[7]
  Activity: Not Active
Albumin [8]
  Activity: Not Active
[9]
  remaining at 1 h: 30%
[10]
  remaining at 1 h: 30%
[11]
  remaining at 1 h: 30%
[14]
  Activity: Not Active
Albumin [15]
  Activity: Not Active
Albumin [16]
  Activity: Not Active
